The test system of one assay is MCF7. The experiment in a line: Antiproliferative activity against human MCF7 cells after 72 hrs by MTS/PMS assay. Format: functional, cell-based. The note with it: MCF7, 72 h. The gist of the method: (§1)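 Cells grown in medium with non-essential amino acids, 2 mM L-glutamine, streptomycin, penicillin and 10% FBS at 37 °C, 5% CO2; seeded 2000/well, attached overnight. Test agent added over a concentration range in DMSO (1% final), 72 h exposure. Viable cells counted by MTS/PMS read-out against 1% DMSO wells as 100% proliferation. IC50 taken as mean ± SD of at least two separate experiments, each in triplicate.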

The next assay relates to SK-BR-3. The experiment in a line: Antiproliferative activity against human SKBR3 cells after 72 hrs by MTS/PMS assay. Format: functional, cell-based. Conditions: SK-BR-3, 72 h. In a few lines:
as §1

A further assay relates to A549. The experiment in a line: Antiproliferative activity against human A549 cells after 72 hrs by MTS/PMS assay. Conditions: A549, 72 h. Format: functional, cell-based. The gist of the method:
as §1

A short description of assay [1]: Antiproliferative activity against human PC3MM2 cells after 72 hrs by MTS/PMS assay. It counts as functional, cell-based. The note with it: PC3MM2, 72 h. The gist of the method:
as §1

Assay [2] addresses T1, Heat shock protein HSP90 (Homo sapiens) (UniProt P07900+P08238). The experiment in a line: Inhibition of Hsp90 in human MCF7 cells assessed as induction of Raf degradation at 5 fold IC50 after 24 hrs by Western blot method. It counts as cell-based. The gist of the method: (§2)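 MCF-7 cells treated 24 h with compound in DMSO (1% final); geldanamycin 500 nM served as positive control and DMSO as vehicle control. Cells harvested in cold PBS and lysed 1 h on ice in RIPA with 1 mM PMSF, 2 mM orthovanadate and protease inhibitors. Lysates clarified 14,000g, 15 min, 4 °C. Protein (20 µg, BCA) resolved under reducing conditions and blotted on PVDF for Her2, Raf and Akt, with actin as loading control. Detection by HRP secondary antibody and chemiluminescence.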
In general terms: Immunoblotting shows a protein as a band on a membrane.

Assay [3] concerns the target T1, Heat shock protein HSP90 (Homo sapiens). The experiment in a line: Inhibition of Hsp90 in human MCF7 cells assessed as induction of Akt degradation at 0.5 fold IC50 after 24 hrs by Western blot method. Format: cell-based. In a few lines:
as §2

For assay [4] the target is unchanged. The experiment in a line: Inhibition of Hsp90 in human MCF7 cells assessed as induction of Akt degradation at 5 fold IC50 after 24 hrs by Western blot method. It counts as cell-based. The gist of the method:
as §2

Assay [5] shares this target. The experiment in a line: Inhibition of Hsp90 in human MCF7 cells assessed as induction of Raf degradation at 0.5 fold IC50 after 24 hrs by Western blot method. Format: cell-based. The gist of the method: as §2
Assay [6] has the same target. The experiment in a line: Inhibition of Hsp90 in human MCF7 cells assessed as induction of Her2 degradation at 5 fold IC50 after 24 hrs by Western blot method. It counts as cell-based. In a few lines:
as §2

For assay [7] the target is unchanged. The experiment in a line: Inhibition of Hsp90 in human MCF7 cells assessed as induction of Her2 degradation at 0.5 fold IC50 after 24 hrs by Western blot method. It counts as cell-based. In a few lines: as §2

The IC50 is the concentration needed to halve the response being measured. Read a high IC50 as lower potency.

The source made the active and inactive calls. No cut-off for these calls is given here.

For the compound `CO[C@H]1[C@H](OC(=O)c2ccc(C)[nH]2)[C@H](O)[C@@H](Oc2ccc3c(O)c(NC(=O)c4c[nH]c(C(=O)Nc5c(O)c6ccc(O[C@H]7OC(C)(C)[C@@H](OC)[C@H](OC(=O)c8ccc(C)[nH]8)[C@@H]7O)c(C)c6oc5=O)c4C)c(=O)oc3c2C)OC1(C)C` [COUMERMYCIN A1], the IC50 in the assay with MCF7 amounted to 8800 nM; in the assay with SK-BR-3 it was 5000 nM.

Regarding `Cc1c(OC2CCN(C)CC2)ccc2cc(NC(=O)CC/C=C\CCC(=O)Nc3cc4ccc(OC5CCN(C)CC5)c(C)c4oc3=O)c(=O)oc12`, the IC50 in the assay on A549 was 77600 nM; in the assay with MCF7, 49900 nM; in assay [1], 32900 nM; in the assay with SK-BR-3, above 100000 nM.

As to `Cc1c(OC2CCN(C)CC2)ccc2cc(NC(=O)CCCCC(=O)Nc3cc4ccc(OC5CCN(C)CC5)c(C)c4oc3=O)c(=O)oc12`, the IC50 turned out to be 2460 nM in the assay with MCF7 and 1260 nM in the assay with SK-BR-3.

Regarding `CO[C@H]1[C@H](O)[C@H](O)[C@@H](Oc2ccc3cc(NC(=O)CC/C=C/CCC(=O)Nc4cc5ccc(O[C@H]6OC(C)(C)[C@@H](OC)[C@H](O)[C@@H]6O)c(C)c5oc4=O)c(=O)oc3c2C)OC1(C)C`, the IC50 stood at 3900 nM with MCF7 and 1500 nM in the assay on SK-BR-3.

For `COc1ccc(C(=O)Nc2cc3ccc(OC(C)=O)c(C)c3oc2=O)cc1-c1cc(C(=O)Nc2cc3ccc(OC(C)=O)c(C)c3oc2=O)ccc1OC`, the IC50 in the assay on MCF7 is above 100000 nM; with SK-BR-3 it was 11800 nM.

Turning to `CO[C@H]1[C@H](O)[C@H](O)[C@@H](Oc2ccc3cc(NC(=O)C/C=C/CC(=O)Nc4cc5ccc(O[C@H]6OC(C)(C)[C@@H](OC)[C@H](O)[C@@H]6O)c(C)c5oc4=O)c(=O)oc3c2C)OC1(C)C`, the IC50 in the assay with MCF7 was 53100 nM; in the assay with SK-BR-3, above 100000 nM.

As to `COc1ccc(C(=O)Nc2cc3cc(OC)c(O[C@@H]4OC(C)(C)[C@H](OC)[C@@H](O)[C@H]4O)c(C)c3oc2=O)cc1-c1cc(C(=O)Nc2cc3cc(OC)c(O[C@@H]4OC(C)(C)[C@H](OC)[C@@H](O)[C@H]4O)c(C)c3oc2=O)ccc1OC`, the inhibition result in assay [2], in [3], in [4], in assay [5], in [6] and in assay [7] was “Active” each time. Further, the IC50 in the assay on MCF7 worked out at 720 nM; in the assay on SK-BR-3, 110 nM.

For `COc1cc2cc(NC(=O)C/C=C/CC(=O)Nc3cc4cc(OC)c(O[C@H]5OC(C)(C)[C@@H](OC)[C@H](O)[C@@H]5O)c(C)c4oc3=O)c(=O)oc2c(C)c1O[C@H]1OC(C)(C)[C@@H](OC)[C@H](O)[C@@H]1O`, the IC50 with MCF7 was determined as 168000 nM; with SK-BR-3, 106000 nM.

As for `COc1c(O[C@H]2OC(C)(C)[C@@H](OC)[C@H](O)[C@@H]2O)ccc2cc(NC(=O)C/C=C/CC(=O)Nc3cc4ccc(O[C@H]5OC(C)(C)[C@@H](OC)[C@H](O)[C@@H]5O)c(OC)c4oc3=O)c(=O)oc12`, the IC50 in the assay on MCF7 and in the assay with SK-BR-3 was above 100000 nM in each case.

In the case of `COc1ccc(C(=O)Nc2cc3ccc(OC4CCN(C)CC4)c(C)c3oc2=O)cc1-c1cc(C(=O)Nc2cc3ccc(OC4CCN(C)CC4)c(C)c3oc2=O)ccc1OC`, the values for the IC50 in the assay with MCF7 and in the assay on SK-BR-3 were 14200 nM and 4980 nM, respectively.

With `COc1c(OC2CCN(C)CC2)ccc2cc(NC(=O)C/C=C/CC(=O)Nc3cc4ccc(OC5CCN(C)CC5)c(OC)c4oc3=O)c(=O)oc12`, the inhibition result in assay [2], in assay [3], in assay [4], in assay [5], in [6] and in assay [7] was “Active” in each case. Moreover, the IC50 with MCF7 is 1460 nM; in [1], 8630 nM; in the assay with SK-BR-3, 710 nM.

`COc1cc2cc(NC(=O)C/C=C/CC(=O)Nc3cc4cc(OC)c(OC5CCN(C)CC5)c(C)c4oc3=O)c(=O)oc2c(C)c1OC1CCN(C)CC1`: the inhibition result in [2], in [3], in [4], in assay [5], in assay [6] and in assay [7] was “Active” in each case. Moreover, the IC50 in the assay with A549 worked out at 1250 nM; with MCF7, 560 nM; in assay [1] it was 170 nM; with SK-BR-3, 270 nM.

On to `Cc1c(OC2CCN(C)CC2)ccc2cc(NC(=O)CCCC/C=C/CCCCC(=O)Nc3cc4ccc(OC5CCN(C)CC5)c(C)c4oc3=O)c(=O)oc12`, for which the values for the IC50 with MCF7 and in the assay with SK-BR-3 were 730 nM and 510 nM, respectively.

Take `COc1cc2cc(NC(=O)CCC/C=C/CCCC(=O)Nc3cc4cc(OC)c(OC5CCN(C)CC5)c(C)c4oc3=O)c(=O)oc2c(C)c1OC1CCN(C)CC1`: the inhibition entry in [2], in assay [3], in assay [4], in [5], in assay [6] and in assay [7] was “Active” in each case. Besides, the IC50 in the assay on A549 was 37700 nM; with MCF7 it was 310 nM; in [1], 380 nM; with SK-BR-3 it was 220 nM.

In the case of `COc1c(OC2CCN(C)CC2)ccc2cc(NC(=O)CCC/C=C/CCCC(=O)Nc3cc4ccc(OC5CCN(C)CC5)c(OC)c4oc3=O)c(=O)oc12`, the inhibition entry in assay [2], in [3], in assay [4], in assay [5], in assay [6] and in assay [7] was “Active” throughout. The IC50 in the assay with A549 was 1210 nM; with MCF7, 880 nM; in assay [1], 50 nM; in the assay on SK-BR-3 it was 370 nM.

Regarding `COc1c(OC2CCN(C)CC2)ccc2cc(NC(=O)CC/C=C/CCC(=O)Nc3cc4ccc(OC5CCN(C)CC5)c(OC)c4oc3=O)c(=O)oc12`, the inhibition result in assay [2], in [3], in assay [4], in [5], in [6] and in [7] was “inactive” each time. The IC50 amounted to 1220 nM in the assay on A549, 1120 nM in the assay with MCF7, 60 nM in [1] and 2220 nM with SK-BR-3.

As to `CO[C@@H]1[C@@H](O)[C@@H](O)[C@H](Oc2ccc3cc(NC(=O)c4cccc(-c5cccc(C(=O)Nc6cc7ccc(O[C@@H]8OC(C)(C)[C@H](OC)[C@@H](O)[C@H]8O)c(C)c7oc6=O)c5)c4)c(=O)oc3c2C)OC1(C)C`, the IC50 stood at 1260 nM in the assay with MCF7 and 860 nM with SK-BR-3.

`COc1cc2cc(NC(=O)CC/C=C/CCC(=O)Nc3cc4cc(OC)c(O[C@H]5OC(C)(C)[C@@H](OC)[C@H](O)[C@@H]5O)c(C)c4oc3=O)c(=O)oc2c(C)c1O[C@H]1OC(C)(C)[C@@H](OC)[C@H](O)[C@@H]1O`: the IC50 turned out to be 2610 nM with MCF7 and 4100 nM with SK-BR-3.

As to `COc1cc(C(=O)Nc2cc3ccc(O[C@@H]4OC(C)(C)[C@H](OC)[C@@H](O)[C@H]4O)c(C)c3oc2=O)cc(-c2cc(C(=O)Nc3cc4ccc(O[C@@H]5OC(C)(C)[C@H](OC)[C@@H](O)[C@H]5O)c(C)c4oc3=O)ccc2OC)c1`, the IC50 with MCF7 worked out at 38000 nM; with SK-BR-3, 28500 nM.

Take `COc1c(O[C@H]2OC(C)(C)[C@@H](OC)[C@H](O)[C@@H]2O)ccc2cc(NC(=O)CC/C=C/CCC(=O)Nc3cc4ccc(O[C@H]5OC(C)(C)[C@@H](OC)[C@H](O)[C@@H]5O)c(OC)c4oc3=O)c(=O)oc12`: the IC50 is above 100000 nM in the assay on MCF7 and 52000 nM in the assay on SK-BR-3.

The values above are taken from ChEMBL document CHEMBL1821679, “Targeting the heat shock protein 90 dimer with dimeric inhibitors” (J Med Chem, 2011).
